Kir21 block: blocks the mouse Kir2.1 inward-rectifier potassium channel; P35561; HEK293-Kir2.1, FluxOR thallium flux fluorescence; hits give low values; B-score at 10 µM; 310,000 compounds, 0.85% hits; AID 1672;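 active means fluorescence ratio B-score at or below minus 3 SD of library scores, with starting-brightness B-score within 2 SD, cut at about -4.2 in these data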;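 further: channel flux triggered by added potassium and thallium sulfate stimulus; B-score of peak minus minimum fluorescence over baseline after thallium stimulus; more negative B-score means stronger Kir2.1 block with less thallium influx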
KCNQ1 inh: inhibitors of human KCNQ1 potassium channel; P51787; CHO-K1 KCNQ1, FluxOR thallium flux fluorescence; hits give high values; B-score at 10 µM; 310,000 compounds, 1.3% hits; AID 2642;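 active means compounds whose thallium flux B-score, printed positive for inhibition, exceeds three library SD while starting fluorescence stays within three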;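 further: channel opened by potassium depolarization with thallium stimulus after 20 min compound exposure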
KCNK3 block: human KCNK3 channel inhibition, primary screen. CHO-KCNK3 thallium flux, FluxOR fluorescence; hits give low values. B-score at 10 µM. 340,000 compounds, 0.84% hits;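 active means B-score under library mean minus 4 SD, starting fluorescence ratio at most library mean plus 5 SD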;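 further: more negative B-score means stronger inhibition of thallium flux through KCNK3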
hERG rescue: compounds protecting human hERG from proarrhythmic drug block. Q12809. CHO-hERG, FluxOR thallium flux, dofetilide IC70 present. activation (rescue from dofetilide block), less the hit threshold, % at 10 µM. 310,000 compounds, 0.51% hits;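 active means activation above the mean of controls blocked by dofetilide plus 5 SD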;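 further: thallium influx through hERG after potassium depolarization seen as dye fluorescence rise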
Target sequence (Q12809 whole entry, looked up): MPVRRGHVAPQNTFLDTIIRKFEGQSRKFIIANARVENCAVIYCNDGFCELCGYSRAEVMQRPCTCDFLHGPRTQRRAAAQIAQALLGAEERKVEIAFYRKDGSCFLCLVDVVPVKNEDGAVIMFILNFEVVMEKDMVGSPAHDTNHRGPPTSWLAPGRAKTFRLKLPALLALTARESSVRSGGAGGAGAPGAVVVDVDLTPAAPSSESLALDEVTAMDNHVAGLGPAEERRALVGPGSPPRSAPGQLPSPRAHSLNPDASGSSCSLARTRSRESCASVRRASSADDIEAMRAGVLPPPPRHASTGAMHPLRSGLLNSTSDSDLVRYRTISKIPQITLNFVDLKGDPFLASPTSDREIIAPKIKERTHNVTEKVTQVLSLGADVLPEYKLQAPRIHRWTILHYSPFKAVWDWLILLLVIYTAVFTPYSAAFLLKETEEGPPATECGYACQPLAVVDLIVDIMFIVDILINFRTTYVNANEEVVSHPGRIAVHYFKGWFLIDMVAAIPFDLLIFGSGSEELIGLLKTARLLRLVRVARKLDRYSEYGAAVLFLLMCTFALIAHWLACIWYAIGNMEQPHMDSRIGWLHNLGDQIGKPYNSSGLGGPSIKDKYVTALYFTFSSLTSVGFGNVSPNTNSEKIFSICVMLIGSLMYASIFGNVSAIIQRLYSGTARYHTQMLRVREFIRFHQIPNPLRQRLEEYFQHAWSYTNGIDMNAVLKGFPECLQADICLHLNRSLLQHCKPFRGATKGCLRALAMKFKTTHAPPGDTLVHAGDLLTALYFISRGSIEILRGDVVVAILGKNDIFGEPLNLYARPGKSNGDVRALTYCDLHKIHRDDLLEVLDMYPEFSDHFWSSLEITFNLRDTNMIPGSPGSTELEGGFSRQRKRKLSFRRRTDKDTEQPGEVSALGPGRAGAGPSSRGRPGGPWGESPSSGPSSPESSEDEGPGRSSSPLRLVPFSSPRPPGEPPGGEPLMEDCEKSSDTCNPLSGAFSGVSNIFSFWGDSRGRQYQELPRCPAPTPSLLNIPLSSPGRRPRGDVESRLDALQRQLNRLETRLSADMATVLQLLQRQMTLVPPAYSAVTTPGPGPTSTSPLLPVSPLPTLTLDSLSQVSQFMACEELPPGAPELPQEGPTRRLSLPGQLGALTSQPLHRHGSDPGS
KCNQ1 act: potentiators or activators of human KCNQ1 potassium channel | B-score at 10 µM | 310,000 compounds, 0.35% hits | AID 2648 | P51787 | CHO-K1 KCNQ1, thallium flux FluxOR fluorescence; hits give high values;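 active means fluorescence ratio B-score, a plate-corrected score, at least three library SD, with initial intensity B-score within 5 SD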
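Medium – assay buffer, equal DMSO in all wells · Material – CHO-K1 cell line with stable KCNQ1 potassium channel expression · Signal – kinetic FluxOR thallium fluorescence, 10-s 1-Hz baseline, 110-s post-stimulus read · Compound – single concentration per compound, DMSO matched to controls · Schedule – 37 °C overnight plating, 90-min dark dye load, 20-min compound pretreatment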
KCNK9 block: inhibitors of human KCNK9 two-pore domain potassium channel; HEK293 KCNK9, FluxOR thallium flux fluorescence; hits give low values; AID 488922; 310,000 compounds, 1.2% hits; Q9NPC2; B-score at 10 µM;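 active means ratio B-score over 3 SD below the library mean, with starting fluorescence within 5 SD of its mean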;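 further: negative B-score means less thallium flux so channel inhibition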
KCNK9 block conf: human KCNK9 inhibitor confirmation; shares compounds with KCNK9 block; HEK293 KCNK9 cells, FluxOR thallium flux fluorescence; inhibition, % at 10 µM; 4,900 compounds, 43% hits;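 active means thallium signal inhibited by more than 5 SD of the compound-free buffer control wells, on both duplicate plates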
Kir21 sel: mouse Kir2.1 off-target activity of KCNK9 modulators | AID 492993 | inhibition, % at 10 µM | Kir2.1 cells, FluxOR thallium flux fluorescence | shares compounds with KCNK9 block | 4,900 compounds, 4% hits;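 active means thallium signal drop more than 5 SD beyond the mean of the no-compound control wells, seen in both duplicate plates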;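 further: signal is fluorescence rise after thallium addition divided by baseline fluorescence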
HEK293 Tl ctr: second counter-screen for KCNK9 modulators: effect in non-induced cells; shares compounds with KCNK9 block; non-induced KCNK9-HEK293, FluxOR thallium flux; inhibition, % at 10 µM; 4,900 compounds, 40% hits;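 active means thallium signal drop beyond 5 SD of the untreated control mean, on both duplicate plates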
Hits are given with their value; 0 = inactive; - = not tested or not shown. This is a sample that favours compounds with a hit; in the whole collection about 3.7% have one here.

SMILES	Kir21 block	KCNQ1 inh	KCNK3 block	hERG rescue	KCNQ1 act	KCNK9 block	KCNK9 block conf	Kir21 sel	HEK293 Tl ctr
O=C(COc1ccc2c3c(c(=O)oc2c1)CCC3)N[C@@H](CSCc1ccccc1)C(=O)O	0	0	0	0	0	0	-	-	-
CCN1C(=O)/C(=C\c2ccc(-c3ccc([N+](=O)[O-])cc3OC)o2)SC1=Nc1cccc(C(=O)O)c1	0	0	0	0	0	0	0	0	0
CSc1nc(Nc2ccc(Cl)cc2)c(C#N)c(=O)[nH]1	0	0	0	0	0	0	-	-	-
CN(Cc1ccccc1F)c1nc(-c2cccnc2)nc2ccccc12	0	0	0	0	0	-8.2	31%	0	28%
CCC(C)N(C(=O)Cn1nnc2ccccc21)C(C(=O)Nc1ccc(F)cc1)c1cccc(OC)c1 (stereo not given)	0	0	0	0	0	-9.2	36%	0	0
CCOC(=O)[C@@H]1[C@H]2COc3ccc(Br)cc3[C@H]2N2C(=O)N(c3ccc(Br)cc3)C(=O)[C@]12C	0	0	0	0	0	-16.4	69.5%	0	28.5%
O=S(=O)(N1CCCCC1)n1c(Cc2ccccc2)nc2ccccc21	0	0	0	0	0	-21	76%	0	42%
O=C(O)c1ccccc1NS(=O)(=O)c1cccc(-n2sc3ccccc3c2=O)c1	0	0	0	0	13	0	0	0	0
C[C@H]1CCC[C@@]2(O[C@@H](CCO)C[C@@H](O)[C@@H]2O)O1	0	0	0	0	0	0	-	-	-
NC(=O)CC(NC(=O)c1ccc(Br)cc1)c1ccc(N2CCC(Cc3ccccc3)CC2)c([N+](=O)[O-])c1 (stereo not given)	0	0	0	0	0	-9.5	55%	0	32%
CCCC(=O)NCCCc1nc2ccccc2n1C(C)C	0	0	0	0	0	0	-	-	-
O=C(Nc1ccncc1)c1cc(-c2cccc(Br)c2)nc2ccccc12	0	0	0	0	0	0	-	-	-
Cc1cccc(CC(C)NC(=O)c2oc3c(F)cccc3c2C)n1 (stereo not given)	0	0	0	0	0	0	-	-	-
CN(C)S(=O)(=O)c1cccc(NC(=O)Cc2ccc(Cl)cc2)c1	0	0	0	0	0	0	-	-	-
O=c1onc(-c2cccnc2)n1-c1ccccc1F	0	0	0	0	0	0	-	-	-
Clc1ccc(-c2csc(N3CCOCC3)n2)cc1	0	0	0	0	0	0	-	-	-
O=C(Cc1ccc([N+](=O)[O-])cc1)Nc1nccs1	0	0	0	0	0	-20	0	0	0
O=C1CC(=C(c2ccccc2)c2ccccc2)C(=O)N1CCN1CCN(c2cccc(Cl)c2)CC1	0	0	0	0	0	0	0	0	0
O=C(Cc1ccccc1)N[C@@H]1c2ccccc2CC[C@@H]1OCc1ccccc1	-	-	0	-	-	-	-	-	-
CN(c1ccc(F)cc1)S(=O)(=O)c1ccc(Cl)c(C(=O)NCC(c2ccco2)N2CCCCC2)c1 (stereo not given)	-	-	0	-	-	-	-	-	-
N#Cc1c(NC(=O)c2ccc(Cn3cc(Br)cn3)o2)sc2c1CCCCC2	0	0	0	0	0	0	-	-	-
O=C(COC(=O)c1ccc2c(c1)OCO2)Nc1nc(-c2ccccc2)cs1	0	0	0	0	0	0	-	-	-
CC1(C)Cc2c(sc3c2c(=O)n(-c2cccc(Cl)c2)c(=O)n3CC(N)=O)CO1	0	0	0	0	0	0	-	-	-
CCN(CC)C(=O)c1ccc(COc2ccccc2Cl)cc1	0	0	0	0	0	-8.7	36%	0	24%
Cc1nn(C(C)C)c(C)c1CN1CCCC(C(=O)c2cccc(OC(C)C)c2)C1 (stereo not given)	0	0	0	0	0	0	0	0	0
SMILES	Kir21 block	KCNQ1 inh	KCNK3 block	hERG rescue	KCNQ1 act	KCNK9 block	KCNK9 block conf	Kir21 sel	HEK293 Tl ctr
CCn1cc(SCC(=O)N2CCc3ccccc32)c2ccccc21	0	0	0	0	0	0	0	40%	0
Cc1noc(C)c1S(=O)(=O)Nc1ccc(O)c2c(=O)cc(-c3ccccc3Cl)oc12	0	0	0	0	0	0	0	0	0
CCOC(=O)/C(=N\Nc1ccccc1Cl)N1CCN(c2ccccc2OC)CC1	0	0	0	0	0	-10	32%	0	29%
COc1ccc(N2CCN(S(=O)(=O)CCNC(=O)c3ccc(Br)o3)CC2)cc1	0	0	0	0	0	0	-	-	-
O=C(Nc1ccc2nc(-c3cccs3)[nH]c2c1)c1cccs1	0	0	0	0	0	-10	56%	0	0
COc1cccc(NC(=O)COc2cccc3c2CCNC3=O)c1	0	0	0	0	0	0	-	-	-
O=C(Nc1ccccc1)C1=C[C@H](c2csc3ccccc23)C[C@H](OCc2ccc(CO)cc2)O1	0	0	0	0	0	-9.1	45.5%	0	35.5%
Cc1ccc(NC(=O)CN2C(=O)S/C(=C/c3ccc(-c4cc(C(=O)O)ccc4C)o3)C2=O)cc1C	0	0	0	0	0	0	-	-	-
O=C(NC1CCN(Cc2ccccc2)CC1)c1cccc(S(=O)(=O)Nc2cc(C(F)(F)F)ccc2Cl)c1	0	0	0	0	0	0	-	-	-
O=C(C1CCCN(Cc2ccc(Br)cc2)C1)N1CCCCC1 (stereo not given)	0	0	0	0	0	0	-	-	-
Cc1ccc(OCC(=O)Nc2cc(NC(=O)COc3ccc(C)c(C)c3)cc(C(=O)O)c2)cc1C	0	0	0	0	0	0	0	0	0
COc1cc2c(cc1OC)CN(CC(=O)Nc1ccc(C)c(C)c1)CC2	0	0	0	0	0	0	-	-	-
CC(NC(=O)CCN1C(=O)c2ccccc2C1=O)c1ccccc1 (stereo not given)	0	0	0	0	0	0	-	-	-
CC(C)CNC(=O)/C=C/C=C/CCCC/C=C/c1ccc2c(c1)OCO2	-	-	0	-	-	-	-	-	-
O=C1CNC(=O)N1CC(O)Cn1c2ccccc2c2ccccc21 (stereo not given)	0	0	0	0	0	0	-	-	-
CCOC(=O)C1(CCOc2ccccc2)CCN(Cc2cc(OC)ccc2OC)CC1	0	0	0	0	0	0	0	0	0

Bioassay records as filed in PubChem BioAssay.
